Results as given in ChEMBL document CHEMBL4118190, “An SAR study of hydroxy-trifluoromethylpyrazolines as inhibitors of Orai1-mediated store operated Ca2+ entry in MDA-MB-231 breast cancer cells using a convenient Fluorescence Imaging Plate Reader assay” (Bioorg Med Chem, 2018).

Assays:
Type in all cases: cell-based
MDA-MB-231 = test: Inhibition of endoplasmic reticulum calcium channel in human MDA-MB-231 cells assessed as reduction in endoplasmic reticulum intracellular calcium release at 100 uM pretreated for 15 mins followed by SERCA inhibitor CPA addition measured after 700 secs by PBX dye based FLIPR assay relative to control
Method in brief: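 Same MDA-MB-231 PBX-dye FLIPR protocol: 15 min compound pretreatment at room temperature, then BAPTA (500 µM) and CPA (10 µM) to deplete ER stores. Peak 1 height after CPA addition (ER Ca2+ release) expressed as % inhibition relative to the DMSO control. Excitation 470–495 nm, emission 515–575 nm.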

[1] = target: T1, Calcium release-activated calcium channel protein 1 (Homo sapiens, UniProt Q96D31); test: Inhibition of […] Orai1-medited store operated calcium entry in human MDA-MB-231 cells at 100 uM pretreated for 15 mins followed by BAPTA addition by PBX dye based FLIPR assay relative to control
Method in brief: (§1)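 MDA-MB-231 cells seeded 2×10^3/well and used 3 days later. Loaded 1 h at 37 °C with 2 µM PBX calcium dye, 5% signal enhancer and 500 µM probenecid in PSS, pH 7.3. Compound pretreated 15 min at room temperature. Then 500 µM BAPTA, 10 µM CPA, and 0.5 mM CaCl2 700 s after CPA. Read-out: peak 2 height as % inhibition vs DMSO. 95% CI, n = 4.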
Target sequence in this assay (Q96D31 whole entry, looked up): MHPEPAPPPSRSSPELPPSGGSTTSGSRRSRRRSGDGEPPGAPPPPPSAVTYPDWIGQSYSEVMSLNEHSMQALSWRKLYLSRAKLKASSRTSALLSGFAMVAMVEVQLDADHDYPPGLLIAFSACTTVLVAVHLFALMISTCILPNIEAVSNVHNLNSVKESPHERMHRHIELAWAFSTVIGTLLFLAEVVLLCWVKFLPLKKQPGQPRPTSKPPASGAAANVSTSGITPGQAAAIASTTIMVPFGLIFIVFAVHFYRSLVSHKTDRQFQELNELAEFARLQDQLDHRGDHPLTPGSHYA

[2] = target: T1, Calcium release-activated calcium channel protein 1; test: Inhibition of […] Orai1-medited store operated calcium entry in human MDA-MB-231 cells at 30 uM pretreated for 15 mins followed by BAPTA addition by PBX dye based FLIPR assay relative to control; method in brief: as §1
Target sequence in this assay (Q96D31 whole entry, looked up): as above

[3] = target: T1, Calcium release-activated calcium channel protein 1; test: Inhibition of […] Orai1-medited store operated calcium entry in human MDA-MB-231 cells pretreated for 15 mins followed by BAPTA addition by PBX dye based FLIPR assay; method in brief: as §1
Target sequence in this assay (Q96D31 whole entry): as the sequence (Q96D31 whole entry, looked up) above

[4] = target: T1, Calcium release-activated calcium channel protein 1; test: Inhibition of […] Orai1-medited store operated calcium entry in human MDA-MB-231 cells at 300 uM pretreated for 15 mins followed by BAPTA addition by PBX dye based FLIPR assay relative to control; method in brief: as §1
Target sequence in this assay (Q96D31 whole entry, looked up): as above

Row | inhibition [1] | inhibition [2] | IC50 [3] | inhibition [4] | SMILES | inhibition (MDA-MB-231)
1 | 50% |  |  |  | O=C(Cc1ccccc1)N1N=C(c2cccc(OCCN3CCOCC3)c2)CC1(O)C(F)(F)F (stereo unspecified) | 50%
2 |  | 60% |  |  | O=C(Cc1ccccc1)N1N=C(c2cccc(NC(=O)C(F)(F)F)c2)CC1(O)C(F)(F)F (stereo unspecified) | < 10%
3 | < 10% |  |  |  | COc1cccc(OC)c1C1=NN(C(=O)Cc2ccccc2)C(O)(C(F)(F)F)C1 (stereo unspecified) | < 10%
4 | < 10% |  |  |  | N#Cc1ccc(C2=NN(C(=O)Cc3ccccc3)C(O)(C(F)(F)F)C2)cc1 (stereo unspecified) | < 10%
5 | < 10% |  |  |  | O=C(Cc1ccccc1)N1N=C(c2ccc(F)cc2)CC1(O)C(F)(F)F (stereo unspecified) | < 10%
6 | 20% |  |  |  | Cc1ccccc1CC(=O)N1N=C(c2ccccc2C)CC1(O)C(F)(F)F (stereo unspecified) | < 10%
7 | < 10% |  |  |  | Cc1cccc(C2=NN(C(=O)COc3ccccc3)C(O)(C(F)(F)F)C2)c1 (stereo unspecified) | < 10%
8 | < 10% |  |  | 50% | O=C(Cc1ccccc1)N1N=C(c2ccncc2)CC1(O)C(F)(F)F (stereo unspecified) | < 10%
9 | < 10% |  |  |  | O=C(Cc1ccccc1)N1N=C(c2ccc(OC(F)(F)F)cc2)CC1(O)C(F)(F)F (stereo unspecified) | < 10%
10 | 50% |  | 89 µM |  | O=C(Cc1ccccc1)N1N=C(c2ccc3c(c2)CCCC3)CC1(O)C(F)(F)F (stereo unspecified) | < 10%
11 | 25% |  |  |  | COc1ccccc1C1=NN(C(=O)Cc2ccccc2)C(O)(C(F)(F)F)C1 (stereo unspecified) | < 10%
12 |  |  | 33 µM |  | COc1ccc(CC(=O)N2N=C(c3cccc(C)c3)CC2(O)C(F)(F)F)cc1 (stereo unspecified) | < 10%
13 | 40% |  |  |  | O=C(Cc1ccccc1)N1N=C(c2ccccc2[N+](=O)[O-])CC1(O)C(F)(F)F (stereo unspecified) | < 10%
14 | < 10% |  |  |  | Cc1ccccc1C1=NN(C(=O)CC2CCCCC2)C(O)(C(F)(F)F)C1 (stereo unspecified) | < 10%
15 | < 10% |  |  |  | Cc1cccc(C2=NN(C(=O)CC3CCCCC3)C(O)(C(F)(F)F)C2)c1 (stereo unspecified) | < 10%
16 |  | 20% |  |  | CS(=O)(=O)Nc1cccc(C2=NN(C(=O)Cc3ccccc3)C(O)(C(F)(F)F)C2)c1 (stereo unspecified) | < 10%

The next lines start with the molecule.

Row | SMILES | inhibition [1] | inhibition [2] | IC50 [3] | inhibition [4] | inhibition (MDA-MB-231)
17 | O=C(Cc1ccccc1)N1N=C(c2cccc(OC(F)(F)F)c2)CC1(O)C(F)(F)F (stereo unspecified) | 50% |  |  |  | < 10%
18 | COc1ccccc1CC(=O)N1N=C(c2cccc(C)c2)CC1(O)C(F)(F)F (stereo unspecified) | 50% |  |  |  | < 10%
19 | COc1ccccc1CC(=O)N1N=C(c2ccccc2C)CC1(O)C(F)(F)F (stereo unspecified) | 60% |  |  |  | < 10%
20 | Cc1ccccc1C1=NN(C(=O)Cc2ccccc2)C(O)(C(F)(F)F)C1 (stereo unspecified) |  | 50% |  |  | < 10%
21 | O=C(Cc1ccccc1)N1N=C(c2ccc(Cl)cc2)CC1(O)C(F)(F)F (stereo unspecified) | < 10% |  |  |  | < 10%
22 | O=C(Cc1ccccc1)N1N=C(c2ccccc2F)CC1(O)C(F)(F)F (stereo unspecified) | 30% |  |  |  | < 10%
23 | Cc1ccccc1C1=NN(C(=O)Cc2ccccc2Cl)C(O)(C(F)(F)F)C1 (stereo unspecified) |  |  | 40 µM |  | < 10%
24 | O=C(Cc1ccccc1)N1N=C(c2cccc(F)c2)CC1(O)C(F)(F)F (stereo unspecified) |  | 60% |  |  | < 10%
25 | Cc1ccccc1C1=NN(C(=O)COc2ccccc2)C(O)(C(F)(F)F)C1 (stereo unspecified) |  |  | 105 µM |  | < 20%
26 | O=C(Cc1ccccc1)N1N=C(c2cccc([N+](=O)[O-])c2)CC1(O)C(F)(F)F (stereo unspecified) |  |  | 89 µM |  | < 10%
27 | O=C(Cc1ccccc1)N1N=C(c2ccc(Cl)cc2Cl)CC1(O)C(F)(F)F (stereo unspecified) | 60% |  | 58 µM |  | < 10%
28 | Cc1cccc(C2=NN(C(=O)Cc3ccc(Cl)cc3)C(O)(C(F)(F)F)C2)c1 (stereo unspecified) |  |  | 60 µM |  | < 10%
29 | Cc1cccc(C2(O)CC(C(F)(F)F)=NN2C(=O)c2ccccc2)c1 (stereo unspecified) | < 10% |  |  |  | < 10%
30 | Cc1ccc(C2=NN(C(=O)Cc3ccccc3)C(O)(C(F)(F)F)C2)cc1 (stereo unspecified) | < 10% |  |  |  | < 10%
31 | Cc1ccccc1C1(O)CC(C(F)(F)F)=NN1C(=O)CC1CCCCC1 (stereo unspecified) | 20% |  |  |  | < 10%
32 | O=C(Cc1ccccc1)N1N=C(c2ccccc2)CC1(O)C(F)(F)F (stereo unspecified) | < 10% |  |  |  | < 10%
33 | O=C(Cc1ccccc1)N1N=C(c2c(F)cccc2F)CC1(O)C(F)(F)F (stereo unspecified) | < 10% |  |  |  | < 10%
34 | Cc1ccc(CC(=O)N2N=C(c3ccccc3C)CC2(O)C(F)(F)F)cc1 (stereo unspecified) |  |  | 55 µM |  | < 10%
